# Source: PubChem
# M18AAP inhibitor – PfM18AAP inhibitors, malaria aminopeptidase, primary screen, biochemical, QFRET, recombinant enzyme. M18 aspartyl aminopeptidase (Plasmodium falciparum 3D7). H-Glu-NHMec fluorogenic cleavage. inhibition, % at 7.35 µM. 290,000 tested, 1.2% active. AID 1822, 2009;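 active = inhibition above the campaign mean inhibition over all tested compounds plus 3 SD, cut at about 28% in these data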;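 note: 0% = plate median of test compound wells and 100% = 2 mM ZnCl2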
# Hep lipid drop – inhibitors of hepatocyte lipid droplet formation, primary screen, imaging, high-throughput imaging, BODIPY stain; 240,000 tested, 0.4% active; inhibition, % at 6.5 µM; AML12 mouse hepatocytes, oleate lipid droplets; AID 1656, 2009;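 active = lipid droplet intensity inhibited by at least 50%, with more than 500 cells counted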
#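 Material – mouse AML12 hepatocyte cell line, fixed after treatment · Compound dosing – one dose, 6.5 µM compound · Times – compound with oleate, overnight · Measured by – Image-based BODIPY and DAPI two-channel analysis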
# sPLA2-III inh – human group III sPLA2 inhibitors, primary screen, biochemical, QFRET, BODIPY PC-A2 liposome substrate | AID 743126, 2013 | 370,000 tested, 0.56% active | Group 3 secretory phospholipase A2 (Homo sapiens), Q9NZ20 | inhibition, % at 12.2 µM | QFRET BODIPY PC-A2 liposome hydrolysis, fluorescence;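 active = inhibition above mean plus 3 SD of compounds lying within the high and low control bounds, cut at about 19% in these data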;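 note: 0% = median of test compound wells and 100% = no enzyme DMSO wells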
# CendR NRP1 mod – modulators of CendR peptide binding to NRP-1, primary screen, biochemical, fluorescence polarization, uHTS. Neuropilin-1 (Homo sapiens), O14786. FAM-RPARPAR peptide binding to NRP-1. inhibition, % at 25 µM. 360,000 tested, 0.85% active;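 active = inhibition or corrected inhibition above about 18%, plus a signal ratio from 0.5 to 1.5, limit read from the data, passing the limit was not always enough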
# Target sequence (O14786 whole entry, looked up): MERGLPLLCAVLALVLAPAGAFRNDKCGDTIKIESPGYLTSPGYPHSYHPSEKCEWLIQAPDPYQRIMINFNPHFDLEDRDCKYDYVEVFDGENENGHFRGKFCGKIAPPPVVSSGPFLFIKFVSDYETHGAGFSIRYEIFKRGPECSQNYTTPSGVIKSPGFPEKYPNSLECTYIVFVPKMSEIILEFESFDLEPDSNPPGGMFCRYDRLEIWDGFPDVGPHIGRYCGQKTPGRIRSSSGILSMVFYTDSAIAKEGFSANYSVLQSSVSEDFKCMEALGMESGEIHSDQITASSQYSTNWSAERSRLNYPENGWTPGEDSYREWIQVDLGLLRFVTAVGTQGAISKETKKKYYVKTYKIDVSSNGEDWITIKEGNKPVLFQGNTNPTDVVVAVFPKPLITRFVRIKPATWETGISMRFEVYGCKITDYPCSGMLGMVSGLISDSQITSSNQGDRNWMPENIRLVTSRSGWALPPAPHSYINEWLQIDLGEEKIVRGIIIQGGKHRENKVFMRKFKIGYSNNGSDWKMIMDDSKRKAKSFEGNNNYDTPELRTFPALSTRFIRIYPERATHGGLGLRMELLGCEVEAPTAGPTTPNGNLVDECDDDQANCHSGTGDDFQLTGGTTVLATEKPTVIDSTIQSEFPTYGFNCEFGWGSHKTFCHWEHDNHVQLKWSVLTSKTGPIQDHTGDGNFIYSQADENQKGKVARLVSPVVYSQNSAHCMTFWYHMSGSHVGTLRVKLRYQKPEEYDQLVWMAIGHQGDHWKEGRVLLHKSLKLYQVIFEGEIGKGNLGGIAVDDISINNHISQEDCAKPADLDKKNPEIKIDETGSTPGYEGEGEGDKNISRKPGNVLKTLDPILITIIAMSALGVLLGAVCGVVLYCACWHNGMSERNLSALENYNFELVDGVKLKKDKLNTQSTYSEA
# HTR2A ag – mouse Htr2a agonists via beta-arrestin recruitment, primary screen, cell-based, luminescence. 5-hydroxytryptamine receptor 2A (Mus musculus), P35363. CHO-K1 mHTR2A beta-arrestin complementation; percent of 30 µM serotonin response. activation, % at 7.6 µM. 360,000 tested, 0.66% active;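 active = activation above a run cutoff, the mean activation of all tested compounds plus 3 SD, cut at about 14% in these data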;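 note: 0% = plate median of compound wells and 100% = 30 µM serotonin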
# Arrestin-AP2 inh – inhibitors of beta-arrestin/AP2 binding, primary screen, biochemical, GPCR trafficking, flow cytometry; beta-arrestin 1 C-terminal peptide binding to AP2 beta2-adaptin appendage (human); FITC-arrestin peptide / GST-AP2 beads; AP2 beta2 appendage carries R879A mutation; inhibition, % at 10 µM; 340,000 tested, 0.31% active;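 active = inhibition above a set limit, near 3 SD of compounds lacking own fluorescence, cut at about 54% in these data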;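 note: plate controls were DMSO wells for no effect and 5 µM unlabelled arrestin peptide for full effect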
#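 Assay system: GST-AP2 R879A bound to glutathione beads, E. coli-expressed; Medium: PBS with 0.05% Tween 20 and 0.1% BSA; Also added: fluorescein-tagged arrestin peptide at 50 nM final; Timing: 12 min plus 1 h, RT; Measured by: flow cytometry, FL1 (488/535 nm); Evaluation: percent drop in bead-associated FITC signal.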
# sPLA2 confirm – human group III sPLA2 inhibitors, confirmation, biochemical, QFRET, triplicate; inhibition, % at 12.2 µM; 2,000 tested, 34% active; shares compounds with sPLA2-III inh; recombinant hGIII-sPLA2, BODIPY PC-A2 QFRET fluorescence;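 active = mean inhibition across triplicates above the hit cutoff set in the earlier primary screen, cut at about 19% in these data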;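 note: 0% = enzyme with DMSO and 100% = DMSO wells lacking enzyme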
# BODIPY interf – 535nm fluorescence optical interference, confirmation, artefact control for HGIII-sPLA2 inhibitor project, biochemical, QFRET | 2,000 tested, 8.5% active | shares compounds with sPLA2-III inh | AID 743282, 2014 | inhibition, % at 12.2 µM | BODIPY FL product fluorescence interference;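 active = average inhibition above the solvent-only control mean plus 3 SD, cut at about 6% in these data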;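 note: 0% = DMSO with substrate plus product and 100% = DMSO with substrate alone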
# * = called active by the depositor; · = not tested or not shown. An excerpt weighted towards active compounds, which were near 3.3% of everything screened.
SMILES,M18AAP inhibitor,Hep lipid drop,sPLA2-III inh,CendR NRP1 mod,HTR2A ag,Arrestin-AP2 inh,sPLA2 confirm,BODIPY interf
C[C@@H]1CNCCN1c1ccc(N2CCS(=O)(=O)CC2)c(C#N)c1,·,·,4.1,·,·,·,·,·
O=C(NC(=S)Nc1ccc2oc(=O)ccc2c1)c1cc2ccccc2o1,2.9,-26.4,22.3*,-4.6,0.9,0.9,3.8,-1.9
CC(C)CNc1ncnc2c1ncn2[C@H]1CN(Cc2ccc(-c3ccccc3)cc2)C[C@@H](CO)O1,·,·,-17.9,3.6,2.4,·,·,·
CC(C)NC(=O)C1(C)CN(S(C)(=O)=O)CC(=O)N1CCc1ccccc1F (configuration not stated),·,·,3.9,11.8,1.2,·,·,·
COCCNC(=O)C1(C)C=CC2(CCCCC2)N1C(=O)c1ccccc1 (configuration not stated),2.2,21.1,6.5,4.3,4.3,19.9,·,·
CCCNC(=S)N1CCC(NC(=O)c2cccc(C)c2)CC1,-12.0,-4.5,20.1*,2.0,5.1,1.1,12.7,-8.1
CN(C)c1ccc(/C=C/c2cccc[n+]2[O-])cc1,12.7,-4.9,-3.3,-43.3,-3.2,52.4,·,·
CC1(C)Cc2nc3sc(C(=O)NCCCO)c(N)c3cc2CO1,21.3,17.7,20.8*,-7.3,6.4,8.8,-1.4,-3.5
NC(=O)c1ncn([C@@H]2O[C@H](C(=O)N[C@H](Cc3ccccc3)C(=O)O)[C@@H](O)[C@H]2O)n1,·,·,10.6,·,·,·,·,·
CCCCCCCCNC(=O)c1cccnc1SCC(=O)Nc1ccc(OC)cc1OC,-4.0,6.3,21.9*,-3.2,2.6,0.6,-9.4,-41.0
N=c1n(CCN2CCCCC2)c2ccccc2n1CC(O)c1ccco1 (configuration not stated),-15.1,1.6,20.6*,8.0,-1.5,-6.3,-1.4,-21.2
CCCCN(C(=O)C1CCN(C(=O)c2ccccc2C)CC1)c1c(N)n(CC(C)C)c(=O)[nH]c1=O,·,·,1.1,-0.2,3.2,7.8,·,·
COc1cccc(C(=O)NCCN2CCC(n3c(=O)[nH]c4ccccc43)CC2)c1,·,·,2.7,-7.4,-3.5,·,·,·
CCOc1cccc(-c2ccc3nncn3c2)c1,·,·,14.9,2.9,4.4,·,·,·
CCOC(=O)[C@H]1[C@H]2COc3cc(OC)ccc3[C@@H]2N2C(=O)c3cc(OC)c(OC)cc3NC(=O)[C@@]12C,·,·,21.5*,-5.6,-3.8,2.6,8.1,-15.1
O=[N+]([O-])c1cc(Cl)cc(/C=N/NC(=S)Nc2ccc(S(=O)(=O)N3CCOCC3)cc2)c1O,14.3,9.5,68.6*,-9.7,-5.9,-4.4,70.4*,19.1*
COc1cc(N)c2ncccc2c1Br,·,·,8.1,12.1,-2.6,-3.8,·,·
COC(=O)N1C[C@H](OC(=O)c2ccc(-c3ccccc3)cc2)[C@H]2C[C@@H]1c1ccccc1O2,·,·,10.9,·,·,·,·,·
COC(=O)c1ccc(C2/C(=C(\O)c3cccc(OC)c3)C(=O)C(=O)N2CCCN(C)C)cc1 (configuration not stated),4.9,-0.1,3.8,-10.0,0.4,9.1,·,·
C[C@@H]1Cc2cc(O)cc(O)c2C(=O)O1,·,·,1.4,·,·,·,·,·
O=C(NC1CCCCC1)N(CCN1CCOCC1)Cc1cc2cc3c(cc2[nH]c1=O)OCCO3,15.9,·,8.2,-5.5,1.9,0.7,·,·
CN1CCC(=NNC(=O)C(=O)NC(C)(C)C)CC1,-2.4,15.5,22.5*,7.8,0.8,3.4,1.9,-8.9
CCCCN(C(C)=O)c1c(CC)nc2ccc(C(=O)NCCCN(C)C)cn12,·,·,-3.0,2.1,3.5,·,·,·
Cc1cccc2c1N(CCCOc1ccccc1)C(=O)C2=O,-1.8,·,21.1*,14.1,0.4,12.1,17.6,-3.9
O=c1oc2cc(O)ccc2s1,·,·,19.7*,11.3,-4.7,4.1,3.5,-1.7
SMILES,M18AAP inhibitor,Hep lipid drop,sPLA2-III inh,CendR NRP1 mod,HTR2A ag,Arrestin-AP2 inh,sPLA2 confirm,BODIPY interf
CCCS(=O)(=O)c1c(S(=O)(=O)CCC)c2cnccn2c1C(=O)c1ccc(F)cc1,-0.5,·,19.3*,-9.4,-0.5,15.6,2.9,-9.9
COc1cc(Cn2cc([C@]34C[C@H]5C(=O)N(C)CC(=O)N5[C@H]3N(S(=O)(=O)c3ccccc3)c3ccccc34)c3ccccc32)cc(OC)c1,·,·,-2.4,·,·,·,·,·
NC(=O)C1CC(=O)N(c2ccc(OCc3ccc(Cl)c(Cl)c3)cc2)C1 (configuration not stated),·,·,20.7*,19.3,0.9,·,10.0,-13.2
COCCCN1C(=O)C(CC(=O)NCc2ccco2)CC(C(=O)N2CCOCC2)=C1C (configuration not stated),·,·,20.5*,-6.8,2.6,·,0.5,0.1
O=C(Cn1nnc(-c2ccccc2F)n1)Nc1ccc(Cl)c(Cl)c1,·,·,-1.2,·,·,·,·,·
CC(C)(C)OC(=O)C[C@H]1C/C=C\C[C@@H](CC(=O)N(CCO)Cc2ccccc2)C(=O)N[C@H](Cc2c[nH]c3ccccc23)COC1=O,·,·,-60.5,-0.4,-3.8,-2.4,·,·
Cc1ccc(/C=N/NC(=O)c2nnn(-c3nonc3N)c2-c2ccc3c(c2)OCO3)s1,5.3,0.7,-24.3,9.1,-1.0,-10.1,·,·
COc1cc(CC(NC(C)=O)C(=O)NC2CCN(c3c(Cc4ccccc4)c(C)nc4ncnn34)CC2)cc(OC)c1 (configuration not stated),-0.9,-12.4,22.0*,-15.8,5.9,2.5,-1.7,-32.3
O=C(Nc1nc(-c2ccccn2)cs1)c1cc2ccccc2o1,4.3,21.3,30.6*,-13.5,-3.9,-1.1,19.3*,-3.5
COc1ccc(-c2c(Cc3ccccc3)nc(NC(=O)c3ccccc3)n2C)cc1,·,·,19.4*,·,·,·,10.9,-7.3
Cc1ccc2nc(-c3cccc(Br)c3)c(Cc3ccccn3)n2c1,·,·,-2.6,-10.4,10.3,·,·,·
COC(CNC(=O)c1ccc(N2CCC3(CC2)OCCO3)c([N+](=O)[O-])c1)OC,4.4,-7.0,23.0*,-0.7,-0.9,-1.9,2.9,-8.8
Cc1ccc(O)c(N=Nc2nccs2)c1,·,·,24.6*,-2.3,-6.6,-3.6,19.0,9.9*
CCc1ccc(CN(C)C(=O)CCc2nnc(COc3ccccc3)o2)cc1,1.0,-32.5,-6.9,7.7,-2.6,7.3,·,·
